# Results reported in ChEMBL document CHEMBL5352471, “Design, synthesis, and pharmacological evaluations of pyrrolo[1,2-a]quinoxaline-based derivatives as potent and selective sirt6 activators” (Eur J Med Chem, 2023).
# Calls of active or inactive are those of the source. No cut-off for these calls is given here.
# Experiments:
# [1] = biological target: T1, NAD-dependent protein deacylase sirtuin-6 (Homo sapiens, UniProt Q8N6T7); test: Activation of SIRT6 (unknown origin) deacetylase activity assessed as fold activation; conditions: filed as activator
# Method in brief: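 Recombinant Sirt6 was run in a fluorometric activity kit (FDL-type deacetylation) with a fluoro-substrate peptide (0.1 mM stock), NAD+ (8 mM stock) and developer in a 25 µL reaction at room temperature. Compounds were tested at 100 and 30 µM. Fluorescence was read at Ex/Em 490/530 nm over 125 min. Fold activation is given as mean ± SD from at least two independent experiments.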
# [2] = tested on: SARS-CoV-2; test: Antiviral activity against SARS-CoV-2 infected in human A549-ACE2 cells assessed as viral growth inhibition; assay type: functional, organism-based; conditions: Severe acute respiratory syndrome coronavirus 2, A549-ACE2
# [3] = biological target: T2, NAD-dependent protein deacetylase sirtuin-1 (Homo sapiens) (UniProt Q96EB6); test: Activation of human SIRT1 (unknown origin) deacetylation activity using fluorogenic substrate measured upto 120 mins by microplate reader analysis
# T2 sequence (whole entry): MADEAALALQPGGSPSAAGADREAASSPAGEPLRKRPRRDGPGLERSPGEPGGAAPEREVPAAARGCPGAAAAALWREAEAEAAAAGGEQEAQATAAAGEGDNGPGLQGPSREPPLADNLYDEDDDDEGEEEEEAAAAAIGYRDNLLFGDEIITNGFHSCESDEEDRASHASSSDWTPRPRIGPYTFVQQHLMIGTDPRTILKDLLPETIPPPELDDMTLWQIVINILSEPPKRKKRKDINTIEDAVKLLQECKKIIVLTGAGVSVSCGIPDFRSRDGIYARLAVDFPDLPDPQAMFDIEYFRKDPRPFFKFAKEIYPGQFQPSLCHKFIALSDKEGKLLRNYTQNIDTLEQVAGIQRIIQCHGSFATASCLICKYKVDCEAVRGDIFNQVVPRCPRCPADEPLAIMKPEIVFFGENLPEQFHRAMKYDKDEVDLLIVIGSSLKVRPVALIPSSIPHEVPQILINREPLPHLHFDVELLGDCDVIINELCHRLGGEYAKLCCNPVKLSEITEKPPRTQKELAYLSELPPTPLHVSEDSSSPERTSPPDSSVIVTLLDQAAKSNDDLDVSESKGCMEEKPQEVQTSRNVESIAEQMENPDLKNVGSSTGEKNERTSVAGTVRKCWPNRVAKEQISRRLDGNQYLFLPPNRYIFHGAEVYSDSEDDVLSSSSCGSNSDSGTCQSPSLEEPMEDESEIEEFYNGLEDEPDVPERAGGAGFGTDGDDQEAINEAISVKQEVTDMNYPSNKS
# Method in brief: (§1)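 Recombinant Sirt1 or Sirt2 was assayed with a kit fluoro-substrate peptide (0.1 mM stock), NAD+ (8 mM stock) and developer in a 25 µL reaction at room temperature. Fluorescence was read over 125 min, at Ex/Em 350/450 nm for Sirt1 and 490/530 nm for Sirt2.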
# [4] = biological target: NAD-dependent protein deacylase sirtuin-5, mitochondrial (Homo sapiens) (UniProt Q9NXA8); test: Activation of human SIRT5 (unknown origin) desuccinylation activity using fluorogenic substrate measured upto 120 mins by microplate reader analysis
# [5] = biological target: T3, NAD-dependent protein deacetylase sirtuin-2 (Homo sapiens) (UniProt Q8IXJ6); test: Activation of human SIRT2 (unknown origin) deacetylation activity using fluorogenic substrate measured upto 120 mins by microplate reader analysis; method in brief: as §1
# T3 sequence (whole entry): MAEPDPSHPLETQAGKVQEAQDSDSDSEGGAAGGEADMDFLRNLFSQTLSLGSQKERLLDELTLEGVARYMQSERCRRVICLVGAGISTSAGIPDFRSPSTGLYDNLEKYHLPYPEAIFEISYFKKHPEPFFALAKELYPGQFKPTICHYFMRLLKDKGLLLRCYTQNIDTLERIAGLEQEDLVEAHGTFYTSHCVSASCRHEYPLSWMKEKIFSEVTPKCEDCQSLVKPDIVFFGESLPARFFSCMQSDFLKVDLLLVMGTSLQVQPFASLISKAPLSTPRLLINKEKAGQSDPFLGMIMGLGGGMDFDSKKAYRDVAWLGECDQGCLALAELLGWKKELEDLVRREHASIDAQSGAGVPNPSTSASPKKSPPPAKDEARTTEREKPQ
# [6] = Cytotoxicity against human A549-ACE2 cells assessed as inhibition of cell growth measured for 48 hrs; assay type: functional
# [7] = biological target: T1, NAD-dependent protein deacylase sirtuin-6; test: Activation of recombinant SIRT6 (unknown origin) deacetylase activity using fluoro peptide as substrate by microplate reader analysis
# [8] = Oral bioavailability in C57BL/6J mouse at 20 to 30 mg/kg, iv measured upto 24 hrs by LC-MS/MS analysis; assay type: ADME, organism-based; conditions: in vivo, dose 20-30 mg/kg
# [9] = biological target: T1, NAD-dependent protein deacylase sirtuin-6; test: Activation of SIRT6 (unknown origin) deacetylase activity assessed as fold increase in maximal activation; conditions: filed as activator
# [10] = biological target: T1, NAD-dependent protein deacylase sirtuin-6; test: Activation of his6-tagged SIRT6 (unknown origin) assessed as fold activation using H3K9Ac peptide substrate incubated for 30 mins; conditions: filed as activator
# T1 sequence (Q8N6T7 whole entry): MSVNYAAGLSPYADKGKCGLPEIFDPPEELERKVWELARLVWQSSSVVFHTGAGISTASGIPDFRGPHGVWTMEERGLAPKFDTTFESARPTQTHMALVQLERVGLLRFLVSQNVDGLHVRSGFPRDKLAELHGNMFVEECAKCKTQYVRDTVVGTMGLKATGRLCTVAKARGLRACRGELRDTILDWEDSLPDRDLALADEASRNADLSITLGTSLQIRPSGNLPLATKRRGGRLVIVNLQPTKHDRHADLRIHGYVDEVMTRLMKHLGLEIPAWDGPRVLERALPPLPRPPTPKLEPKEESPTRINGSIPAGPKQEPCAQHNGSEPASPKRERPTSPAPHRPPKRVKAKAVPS
# Sequence of NAD-dependent protein deacylase sirtuin-5, mitochondrial (Homo sapiens) (Q9NXA8 37-310 limits assumed): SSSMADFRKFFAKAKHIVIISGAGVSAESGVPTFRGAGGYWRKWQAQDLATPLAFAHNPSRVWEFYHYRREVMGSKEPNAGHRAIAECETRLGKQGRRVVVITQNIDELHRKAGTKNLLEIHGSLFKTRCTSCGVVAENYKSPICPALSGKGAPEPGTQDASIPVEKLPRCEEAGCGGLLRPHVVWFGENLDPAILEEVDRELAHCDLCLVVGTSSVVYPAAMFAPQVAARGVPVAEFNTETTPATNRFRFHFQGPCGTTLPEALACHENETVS
compound,measurement,setting,value
O=C(O)c1ccc2c(c1)C(=O)N(c1ccc(N(C(=O)c3c(Cl)cc(Cl)cc3Cl)C(=O)c3c(Cl)cc(Cl)cc3Cl)c(Cl)c1)C2=O,fold change (FC),[1],4
CN(C)CCN1CCN(c2ncccc2C2Nc3ccccc3-n3cccc32)CC1 (stereo not drawn),EC50,[2],9.3 µM
same,Activity,[3],inactive
same,Activity,[3]; filed as activator,Active
same,Activity,[4],inactive
same,Activity,[5],inactive
same,CC50,[6],> 50 µM
same,EC50,[7],48.8 µM
Cc1cc(F)c(Br)cc1NS(=O)(=O)c1ccc(NS(=O)(=O)c2cc(Cl)cc(Cl)c2)cc1CN1CCOC[C@H]1C,bioavailability,[8],93%
c1cncc(C2Nc3ccccc3-n3cccc32)c1 (stereo not drawn),EC50,[2],50 µM
same,fold change (FC),[9],2
same,CC50,[6],> 50 µM
CCCCCCCC/C=C\CCCCCCCC(=O)NCCO,fold change (FC),[10],2.1
